Laboratory results as given in ChEMBL document CHEMBL1155135, “Effect of Lamivudine on the plasma and intracellular pharmacokinetics of apricitabine, a novel nucleoside reverse transcriptase inhibitor, in healthy volunteers” (Antimicrob Agents Chemother, 2007).
Each block holds one compound with its values, some of them ahead of it.

What was measured:
[1] = AUC (0 to 24 hrs) in healthy human at 600 mg, po administered twice daily for 4 days; assay type: ADME, organism-based; parameters: dose 600 mg, time < 24 hr, route oral; conditions: plasma
Outline: (§1)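 Healthy volunteers took each regimen in random order for 4 days, with washouts of at least 7 days. The day-4 morning dose followed a fast of at least 10 h. Plasma was drawn predose and 0.5–36 h after dosing, and urine was collected to 36 h; both were assayed by validated HPLC. Cmax/Tmax were read from the curves. CLT/F = dose/AUC, CLR = 24-h urinary amount/AUC0-24, Vz/F = dose/(λz·AUC), t1/2 = ln2/λz.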

Homo sapiens [2] = test: Cmin in healthy human PBMC assessed as intracellular apricitabine triphosphate level per 10^6 cells at 600 mg, po twice daily coadministered with 300 mg, po Lamivudine once daily for 4 days; assay type: ADME, organism-based; conditions: in vivo, 96 h
Homo sapiens [3] = test: Half life in healthy human PBMC assessed as intracellular apricitabine triphosphate level per 10^6 cells at 600 mg, po twice daily coadministered with 300 mg, po Lamivudine once daily for 4 days; assay type: ADME, organism-based; conditions: in vivo, 96 h
Outline: (§2)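 PBMC were isolated from triplicate day-4 blood samples taken 2, 4, 8, 12 and 24 h after the morning dose, then extracted in 70/30 methanol-Tris-HCl pH 7.4. Triphosphates were separated by anion-exchange SPE with KCl washes, eluted with 500 mM KCl, and dephosphorylated with alkaline phosphatase at 37°C. Quantitation used HPLC-MS/MS with a labelled triphosphate internal standard; LLOQ 0.0592 pmol/10^6 cells. Cmax/Tmax were read by inspection; t1/2 = ln2/λz.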

Homo sapiens [4] = test: Cmin in healthy human PBMC assessed as intracellular apricitabine triphosphate level per 10^6 cells at 600 mg, po administered twice daily for 4 days; assay type: ADME, organism-based; conditions: in vivo, 96 h
Homo sapiens [5] = test: Cmax in healthy human PBMC assessed as intracellular apricitabine triphosphate level per 10^6 cells at 600 mg, po administered twice daily for 4 days; assay type: ADME, organism-based, Blood; parameters: dose 600 mg, route oral; conditions: in vivo, 96 h; outline: as §2
Homo sapiens [6] = test: AUC (0 to 12 hrs) in healthy human PBMC assessed as intracellular apricitabine triphosphate level per 10^6 cells at 600 mg, po twice daily coadministered with 300 mg, po Lamivudine once daily for 4 days; assay type: ADME, organism-based; parameters: time < 12 hr, dose 600 mg, route oral; conditions: in vivo; outline: as §2
[7] = Renal clearance in healthy human at 600 mg, po administered twice daily for 4 days; assay type: ADME, organism-based, Kidney; conditions: in vivo, read-out: CL_renal (converted); outline: as §1
Homo sapiens [8] = test: Ratio of Cmax to Cmin in healthy human PBMC assessed as intracellular apricitabine triphosphate level per 10^6 cells at 600 mg, po administered twice daily for 4 days; assay type: ADME, organism-based; conditions: in vivo, 96 h
Homo sapiens [9] = test: Volume of distribution at steady state in healthy human at 600 mg, po twice daily coadministered with 300 mg, po Lamivudine once daily for 4 days; assay type: ADME, organism-based; conditions: in vivo, 96 h; outline: as §1
[10] = Cmax in healthy human at 600 mg, po administered twice daily for 4 days; assay type: ADME, organism-based; parameters: dose 600 mg, route oral; conditions: in vivo; outline: as §1
Homo sapiens [11] = test: Cmax in healthy human PBMC assessed as intracellular apricitabine triphosphate level per 10^6 cells at 600 mg, po twice daily coadministered with 300 mg, po Lamivudine once daily for 4 days; assay type: ADME, organism-based, Blood; parameters: dose 600 mg, route oral; conditions: in vivo, 96 h; outline: as §2
[12] = Apparent total oral clearance in healthy human at 600 mg, po administered twice daily for 4 days; assay type: ADME, organism-based; conditions: in vivo; outline: as §1
[13] = Tmax in healthy human at 600 mg, po twice daily coadministered with 300 mg, po Lamivudine once daily for 4 days; assay type: ADME, organism-based; conditions: in vivo; outline: as §1
Homo sapiens [14] = test: Volume of distribution at steady state in healthy human at 600 mg, po administered twice daily for 4 days; assay type: ADME, organism-based; conditions: in vivo, 96 h; outline: as §1
Homo sapiens [15] = test: Ratio of Cmax to Cmin in healthy human PBMC assessed as intracellular apricitabine triphosphate level per 10^6 cells at 600 mg, po twice daily coadministered with 300 mg, po Lamivudine once daily for 4 days; assay type: ADME, organism-based; conditions: in vivo, 96 h
Homo sapiens [16] = test: Renal clearance in healthy human at 600 mg, po twice daily coadministered with 300 mg, po Lamivudine once daily for 4 days; assay type: ADME, organism-based, Kidney; conditions: in vivo, 96 h; outline: as §1
Homo sapiens [17] = test: Half life in healthy human PBMC assessed as intracellular apricitabine triphosphate level per 10^6 cells at 600 mg, po administered twice daily for 4 days; assay type: ADME, organism-based; conditions: in vivo, 96 h; outline: as §2
Homo sapiens [18] = test: AUC (0 to 12 hrs) in healthy human PBMC assessed as intracellular apricitabine triphosphate level per 10^6 cells at 600 mg, po administered twice daily for 4 days; assay type: ADME, organism-based; parameters: dose 600 mg, time < 12 hr, route oral; conditions: in vivo; outline: as §2
Homo sapiens [19] = test: Apparent total oral clearance in healthy human at 600 mg, po twice daily coadministered with 300 mg, po Lamivudine once daily for 4 days; assay type: ADME, organism-based; conditions: in vivo, 96 h; outline: as §1
[20] = Apparent terminal half life in healthy human at 600 mg, po twice daily coadministered with 300 mg, po Lamivudine once daily for 4 days; assay type: ADME, organism-based; conditions: in vivo; outline: as §1
[21] = Cmax in healthy human at 600 mg, po twice daily coadministered with 300 mg, po Lamivudine once daily for 4 days; assay type: ADME, organism-based; parameters: dose 600 mg, route oral; conditions: in vivo; outline: as §1
[22] = AUC (0 to 24 hrs) in healthy human at 600 mg, po twice daily coadministered with 300 mg, po Lamivudine once daily for 4 days; assay type: ADME, organism-based; parameters: dose 600 mg, time < 24 hr, route oral; conditions: plasma; outline: as §1
Homo sapiens [23] = test: Tmax in healthy human PBMC assessed as intracellular apricitabine triphosphate level at 600 mg, po twice daily coadministered with 300 mg, po Lamivudine once daily for 4 days; assay type: ADME, organism-based; conditions: in vivo, 96 h; outline: as §2
[24] = Apparent terminal half life in healthy human at 600 mg, po administered twice daily for 4 days; assay type: ADME, organism-based; conditions: in vivo; outline: as §1
Homo sapiens [25] = test: Tmax in healthy human PBMC assessed as intracellular apricitabine triphosphate level at 600 mg, po administered twice daily for 4 days; assay type: ADME, organism-based; conditions: in vivo, 96 h; outline: as §2
[26] = Tmax in healthy human at 600 mg, po administered twice daily for 4 days; assay type: ADME, organism-based; conditions: in vivo; outline: as §1
Homo sapiens [27] = test: AUC (0 to 12 hrs) in healthy human PBMC assessed as intracellular lamivudine triphosphate level per 10^6 cells at 300 mg, po once daily coadministered with 600 mg, po apricitabine twice daily for 4 days; conditions: in vivo
[28] = Cmax in healthy human at 300 mg, po administered once daily for 4 days; assay type: ADME, organism-based; parameters: dose 300 mg, route oral; conditions: in vivo; outline: as §1
Homo sapiens [29] = test: Cmax in healthy human PBMC assessed as intracellular apricitabine triphosphate level per 10^6 cells at 300 mg, po once daily coadministered with 600 mg, po apricitabine twice daily for 4 days; assay type: ADME, organism-based, Blood; parameters: dose 300 mg, route oral; conditions: in vivo, 96 h; outline: as §2
[30] = Tmax in healthy human at 300 mg, po once daily coadministered with 600 mg, po apricitabine twice daily for 4 days; assay type: ADME, organism-based; conditions: in vivo; outline: as §1
[31] = AUC (0 to 24 hrs) in healthy human at 300 mg, po administered once daily for 4 days; assay type: ADME, organism-based; parameters: dose 300 mg, time < 24 hr, route oral; conditions: plasma; outline: as §1
Homo sapiens [32] = test: Cmin in healthy human PBMC assessed as intracellular lamivudine triphosphate level per 10^6 cells at 300 mg, po administered once daily for 4 days; conditions: in vivo, 96 h
Homo sapiens [33] = test: AUC (0 to 12 hrs) in healthy human PBMC assessed as intracellular lamivudine triphosphate level per 10^6 cells at 300 mg, po administered once daily for 4 days; conditions: in vivo
Homo sapiens [34] = test: Tmax in healthy human PBMC assessed as intracellular apricitabine triphosphate level at 300 mg, po once daily coadministered with 600 mg, po apricitabine twice daily for 4 days; assay type: ADME, organism-based; conditions: in vivo, 96 h; outline: as §2
Homo sapiens [35] = test: Cmax in healthy human PBMC assessed as intracellular lamivudine triphosphate level per 10^6 cells at 300 mg, po administered once daily for 4 days; conditions: in vivo, 96 h
[36] = AUC (0 to 24 hrs) in healthy human at 300 mg, po once daily coadministered with 600 mg, po apricitabine twice daily for 4 days; assay type: ADME, organism-based; parameters: time < 24 hr, dose 300 mg, route oral; conditions: plasma; outline: as §1
[37] = Cmax in healthy human at 300 mg, po once daily coadministered with 600 mg, po apricitabine twice daily for 4 days; assay type: ADME, organism-based; parameters: dose 300 mg, route oral; conditions: in vivo; outline: as §1
Homo sapiens [38] = test: Cmin in healthy human PBMC assessed as intracellular apricitabine triphosphate level per 10^6 cells at 300 mg, po once daily coadministered with 600 mg, po apricitabine twice daily for 4 days; assay type: ADME, organism-based; conditions: in vivo, 96 h
[39] = Tmax in healthy human at 300 mg, po administered once daily for 4 days; assay type: ADME, organism-based; conditions: in vivo; outline: as §1
Homo sapiens [40] = test: Tmax in healthy human PBMC assessed as intracellular apricitabine triphosphate level at 300 mg, po administered once daily for 4 days; assay type: ADME, organism-based; conditions: in vivo, 96 h, in the assay text read “lamivudine” for “apricitabine”; outline: as §2

AUC at 24 h [1]: 70900 ng·h/mL
Cmin_PBMC (Homo sapiens [2]): 0.078 pmol/10^6cells
t1/2 (Homo sapiens [3]): 5.06 h
Cmin_PBMC (Homo sapiens [4]): 0.6 pmol/10^6cells
Cmax (Homo sapiens [5]): 1.66 pmol/10^6cells
AUC (Homo sapiens [6]): 1.98 pmol·h/10^6 cells
CL renal at 96 h [7]: 192 mL/min
Ratio (Homo sapiens [8]): 3.28
Vdss (Homo sapiens [9]): 67.9 L
Cmax [10]: 7430 ng/mL
Cmax (Homo sapiens [11]): 0.257 pmol/10^6cells
CL/F [12]: 283 mL/min
Tmax [13]: 1.55 h
Vdss (Homo sapiens [14]): 67.7 L
Ratio (Homo sapiens [15]): 3.54
CL renal (Homo sapiens [16]): 12.2 L/h
t1/2 (Homo sapiens [17]): 6.22 h
AUC (Homo sapiens [18]): 13.3 pmol·h/10^6 cells
CL/F (Homo sapiens [19]): 18.3 L/h
half-life [20]: 2.6 h
Cmax [21]: 7110 ng/mL
AUC at 24 h [22]: 65600 ng·h/mL
Tmax (Homo sapiens [23]): 3.14 h
half-life [24]: 2.72 h
Tmax (Homo sapiens [25]): 3.52 h
Tmax [26]: 1.76 h
SMILES: Nc1ccn([C@H]2CO[C@@H](CO)S2)c(=O)n1 [APRICITABINE]

AUC (Homo sapiens [27]): 161 pmol·h/10^6 cells
Cmax [28]: 3980 ng/mL
Cmax (Homo sapiens [29]): 9.91 pmol/10^6cells
Tmax [30]: 1.02 h
AUC at 24 h [31]: 15700 ng·h/mL
Cmin_PBMC (Homo sapiens [32]): 4.35 pmol/10^6cells
AUC (Homo sapiens [33]): 154 pmol·h/10^6 cells
Tmax (Homo sapiens [34]): 3.9 h
Cmax (Homo sapiens [35]): 9.83 pmol/10^6cells
AUC at 24 h [36]: 15500 ng·h/mL
Cmax [37]: 3810 ng/mL
Cmin_PBMC (Homo sapiens [38]): 4.52 pmol/10^6cells
Tmax [39]: 1 h
Tmax (Homo sapiens [40]): 4.76 h
SMILES: Nc1ccn([C@@H]2CS[C@H](CO)O2)c(=O)n1 [LAMIVUDINE]
